According to PMC9564113 (Peptide Science (Hoboken, N.j.), 2022):
In brackets after ≈: the same amount, converted by molar mass. Like-named read-outs stand apart in the source and are kept apart here. Ends that are not written are not given here.

Columns and labels:
[1] = test system: S. aureus USA300 membranes; test: Membrane permeabilization; type: cell-based, Staphylococcus aureus; details: in PBS, 4 × MIC (YZ103 16 μM, YZ105 4 μM, nafcillin 2 μM, linezolid 16 μM, LL‐37 16 μM), 20 μM propidium iodide, 37 °C
[2] = test system: Staphylococcus aureus USA300 LAC; test: Broth microdilution MIC, S. aureus USA300 LAC; type: cell-based; details: for Antibacterial minimal inhibitory concentration, Staphylococcus aureus USA300 LAC: broth microdilution, 37 °C, 18–20 h, read at 630 nm; for MIC, S. aureus clinical strain USA300: Table 5, broth microdilution; for MIC: Staphylococcus aureus
Outline: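 Broth microdilution was run in tryptic soy broth. Log-phase USA300 LAC (OD600 ≈ 0.5) was diluted to 0.001 OD over serially diluted test compound, incubated 18–20 h at 37 °C and read at 630 nm. For medium effects the broth was adjusted to pH 5.5, 6.8, 7.4 or 8.0, brought to 100 mM NaCl, or supplemented with 1, 5 or 10% human serum.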

[3] = test system: Pseudomonas aeruginosa E411‐17; test: Broth microdilution MIC, P. aeruginosa E411-17; type: cell-based; details: TSB, 37 °C, 18–20 h
Outline: (§1)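 Log-phase cultures (OD600 ≈ 0.5) grown in tryptic soy broth were diluted to 0.001 OD and added to serially diluted test compound. Peptide stocks were freshly made in autoclaved water and quantitated by UV. Plates were incubated at 37 °C for 18–20 h and read at 630 nm for growth.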

[4] = test system: Staphylococcus epidermidis 1457; test: Broth microdilution MIC, S. epidermidis 1457; type: cell-based; details: TSB, 37 °C, 18–20 h
Outline: as §1

Escherichia coli E423‐17 = test: Broth microdilution MIC, E. coli E423-17; type: cell-based; details: TSB, 37 °C, 18–20 h
Outline: as §1

[5] = test system: Klebsiella pneumoniae E406‐17; test: Broth microdilution MIC, K. pneumoniae E406-17; type: cell-based; details: TSB, 37 °C, 18–20 h
Outline: as §1

[6] = test system: Acinetobacter baumannii B28‐16; test: Broth microdilution MIC, A. baumannii B28-16; type: cell-based; details: TSB, 37 °C, 18–20 h
Outline: as §1

S. aureus Mu50 = test: Antibacterial assay, S. aureus clinical strain Mu50; type: cell-based, Staphylococcus aureus; details: broth microdilution, TSB
Outline: as §1

S. aureus USA200 = test: Antibacterial assay, S. aureus clinical strain USA200; type: cell-based, Staphylococcus aureus; details: broth microdilution, TSB
Outline: as §1

[7] = test system: Nafcillin‐resistant S. aureus USA300; test: Antibacterial assay, nafcillin-resistant S. aureus USA300; type: cell-based, Staphylococcus aureus
Outline: as §1

S. aureus USA400 = test: Antibacterial assay, S. aureus clinical strain USA400; type: cell-based, Staphylococcus aureus; details: broth microdilution, TSB
Outline: as §1

S. aureus Newman = test: Antibacterial assay, S. aureus clinical strain Newman; type: cell-based, Staphylococcus aureus; details: broth microdilution, TSB
Outline: as §1

[8] = test system: Gram‐positive and Gram‐negative bacteria; details: G+ = Gram‐positive bacteria; cited from earlier work
[9] = test system: Gram‐positive pathogens (S. aureus, Enterococcus faecalis, Streptococcus spp., Bacillus anthracis, Clostridioides difficile, Propionibacterium acnes, Mycobacter); details: cited from earlier work
S. aureus USA300 = test: Killing kinetics of exponential bacteria; type: cell-based, Staphylococcus aureus; details: 4 × MIC (YZ105 4 uM, nafcillin 2 μM, linezolid 16 μM), 2 h, exponential phase bacteria, colony counting
[10] = test system: S. aureus USA300 LAC biofilms; test: Effect on 24 h preformed biofilms; type: cell-based, Staphylococcus aureus
Outline: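 Biofilms were formed for 24 h at 37 °C from exponential-phase USA300 LAC. After PBS washes they were exposed to test compound in fresh TSB for 24 h at 37 °C. Following further washes, viable cells were measured by XTT (2 h, 37 °C, A450, blank of medium plus XTT). Results are given as % growth relative to untreated (100%), with water-treated and uninoculated controls; mean ± SD, p < 0.05.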

[11] = test system: S. aureus USA300 membrane potential; test: Membrane depolarization; type: cell-based, Staphylococcus aureus; details: DiBAC4(3) 500 nM; YZ105 8 μM, nafcillin 4 μM, linezolid 32 μM; Triton X‐100 positive control
Outline: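 USA300 was grown in TSB to exponential phase, washed twice with PBS, and resuspended in PBS with 25 mM glucose (15 min, 37 °C). DiBAC4(3) was added to 500 nM. Baseline fluorescence (ex 485/em 520 nm) was read for 20 min. Test compound was then added and reading continued for 40 min, with Triton X-100 as positive control.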

[12] = USA300, pH 5.5, read-out: MIC against S. aureus USA300, pH 5.5
[13] = USA300, pH 6.8, read-out: MIC against S. aureus USA300, pH 6.8
[14] = USA300, pH 7.4, read-out: MIC against S. aureus USA300, pH 7.4
[15] = USA300, pH 8, read-out: MIC against S. aureus USA300, pH 8
[16] = USA300, read-out: MIC against S. aureus USA300, 100 mM NaCl

For “LL‐37: human cathelicidin LL‐37 (LLGDFFRKSKEKIGKEFKRIVQRIKDFLRNLVPRTES; Antibacterial peptide LL-37; UniProt P49913 134-170, looked up)”, the “Membrane permeabilization (propidium iodide fluorescence)” value (“Membrane permeabilization” for short) [1] was “steady increase in fluorescence with time”.

With FLSKILSTLRILL-NH2 [YZ106] the “Antibacterial minimal inhibitory concentration, Staphylococcus aureus USA300 LAC” value ([2]; TSB) was 2 µM, the “Antibacterial minimal inhibitory concentration, Pseudomonas aeruginosa E411‐17” value [3] was over 16 µM and the “Antibacterial minimal inhibitory concentration, Staphylococcus epidermidis 1457” value [4] was 1 to 2 µM. The “Antibacterial minimal inhibitory concentration, Escherichia coli E423‐17” value (Escherichia coli E423‐17) was 8 to 16 µM, the “Antibacterial minimal inhibitory concentration, Klebsiella pneumoniae E406‐17” value [5] was over 16 µM and the “Antibacterial minimal inhibitory concentration, Acinetobacter baumannii B28‐16” value [6] was 8 µM.

For `CC[C@H](C)[C@H](NC(=O)[C@H](CCCNC(=N)N)NC(=O)[C@H](C)NC(=O)[C@@H](NC(=O)[C@H](CO)NC(=O)[C@@H](NC(=O)[C@@H](NC(=O)[C@H](CCC(N)=O)NC(=O)[C@H](CO)NC(=O)[C@@H](NC(=O)[C@@H](N)Cc1ccccc1)[C@@H](C)CC)[C@@H](C)CC)[C@@H](C)CC)[C@@H](C)O)C(=O)N[C@@H](CC(C)C)C(=O)N[C@@H](CC(C)C)C(N)=O` [YZ104], the “Antibacterial minimal inhibitory concentration, Staphylococcus aureus USA300 LAC” value ([2]; TSB) was over 16 µM, the “Antibacterial minimal inhibitory concentration, Pseudomonas aeruginosa E411‐17” value [3] was over 16 µM and the “Antibacterial minimal inhibitory concentration, Staphylococcus epidermidis 1457” value [4] was over 16 µM. For the same molecule, the “Antibacterial minimal inhibitory concentration, Escherichia coli E423‐17” value (Escherichia coli E423‐17) was over 16 µM, the “Antibacterial minimal inhibitory concentration, Klebsiella pneumoniae E406‐17” value [5] was over 16 µM and the “Antibacterial minimal inhibitory concentration, Acinetobacter baumannii B28‐16” value [6] was over 16 µM.

With FLSQILSTLRILL-NH2 [YZ105] the “MIC, S. aureus clinical strain Mu 50” value (S. aureus Mu50) was 2 µM, the “MIC, S. aureus clinical strain USA200” value (S. aureus USA200) was 1 µM and the “MIC, Nafcillin‐resistant USA300” value ([7]; broth microdilution, TSB) was 2 µM. The “MIC against S. aureus USA300, pH 5.5” value ([2]; TSB adjusted to pH 5.5) was 4–8 μM, the “MIC against S. aureus USA300, pH 6.8” value ([2]; TSB adjusted to pH 6.8) was 2 μM and the “MIC against S. aureus USA300, pH 8” value ([2]; TSB adjusted to pH 8.0) was under 0.5 μM. The “MIC against S. aureus USA300, 100 mM NaCl” value ([2]; TSB with 100 mM NaCl added) was 2 µM, the “MIC against S. aureus USA300, 1% serum” value ([2]; TSB with 1% human serum) was 2 µM and the “MIC against S. aureus USA300, 5% serum” value ([2]; TSB with 5% human serum) was 8 µM. The “MIC against S. aureus USA300, 10% serum” value ([2]; TSB with 10% human serum) was 8 to 16 µM, the “MIC against S. aureus USA300, pH 7.4” value ([2]; TSB, pH 7.4 (normal condition)) was 1–2 μM and the “MIC, S. aureus clinical strain USA300” value ([2]; TSB) was 1 µM. For the same molecule, the “Antibacterial minimal inhibitory concentration, Staphylococcus aureus USA300 LAC” value ([2]; TSB) was 1 µM, the “MIC, S. aureus clinical strain USA400” value (S. aureus USA400) was 1 µM and the “Antibacterial minimal inhibitory concentration, Pseudomonas aeruginosa E411‐17” value [3] was over 16 µM. For the same molecule, the “Antibacterial minimal inhibitory concentration, Staphylococcus epidermidis 1457” value [4] was 1 µM, the “Antibacterial minimal inhibitory concentration, Escherichia coli E423‐17” value (Escherichia coli E423‐17) was over 16 µM and the “Antibacterial minimal inhibitory concentration, Klebsiella pneumoniae E406‐17” value [5] was over 16 µM. For the same molecule, the “MIC, S. aureus clinical strain Newman” value (S. aureus Newman) was 2 µM and the “Antibacterial minimal inhibitory concentration, Acinetobacter baumannii B28‐16” value [6] was over 16 µM.

In the case of teixobactin, the Activity spectrum [8] is given as “Mainly G+” and the MIC [9] is given as 5 to 250 ng/mL.

For `CC[C@H](C)[C@H](NC(=O)[C@H](CCCNC(=N)N)NC(=O)[C@H](C)NC(=O)[C@@H](NC(=O)[C@H](CO)NC(=O)[C@@H](NC(=O)[C@@H](NC(=O)[C@H](CCC(N)=O)NC(=O)[C@H](CO)NC(=O)[C@@H](NC(=O)[C@@H](N)Cc1ccccc1)[C@@H](C)CC)[C@@H](C)CC)[C@@H](C)CC)[C@@H](C)O)C(N)=O` [YZ103], the “MIC, S. aureus clinical strain Mu 50” value (S. aureus Mu50) was over 32 µM, the “MIC, S. aureus clinical strain USA200” value (S. aureus USA200) was over 32 µM and the “MIC, S. aureus clinical strain USA300” value ([2]; TSB) was over 32 µM. For the same molecule, the “Antibacterial minimal inhibitory concentration, Staphylococcus aureus USA300 LAC” value ([2]; TSB) was over 16 µM, the “MIC, S. aureus clinical strain USA400” value (S. aureus USA400) was over 32 µM and the “Antibacterial minimal inhibitory concentration, Pseudomonas aeruginosa E411‐17” value [3] was over 16 µM. For the same molecule, the “Antibacterial minimal inhibitory concentration, Staphylococcus epidermidis 1457” value [4] was over 16 µM, the “Antibacterial minimal inhibitory concentration, Escherichia coli E423‐17” value (Escherichia coli E423‐17) was over 16 µM and the “Antibacterial minimal inhibitory concentration, Klebsiella pneumoniae E406‐17” value [5] was over 16 µM. For the same molecule, the “MIC, S. aureus clinical strain Newman” value (S. aureus Newman) was over 32 µM and the “Antibacterial minimal inhibitory concentration, Acinetobacter baumannii B28‐16” value [6] was over 16 µM.

For `CC(=O)NC[C@H]1CN(c2ccc(N3CCOCC3)c(F)c2)C(=O)O1` [Linezolid, linezolid, reference compound], the “Reduction of MRSA counts (CFU) in killing kinetics” value (S. aureus USA300) was 1 log, the “Membrane permeabilization” value [1] was “neither nafcillin nor linezolid permeabilized the membranes” and the “Effect on 24 h preformed biofilms in combination” value ([10]; in the presence of 2 μM YZ105, XTT) was “became more effective”. For the same molecule, the MIC [2, 12] was 4 µM (≈ 1.35 µg/mL), the MIC [2, 13] was 4 µM (≈ 1.35 µg/mL) and the MIC [2, 14] was 4 µM (≈ 1.35 µg/mL). For the same molecule, the MIC [2, 15] was 4 to 8 µM (≈ 1.35 to 2.7 µg/mL), the MIC [2, 16] was 4 µM (≈ 1.35 µg/mL) and the Membrane depolarization [11] was “neither nafcillin nor linezolid was able to”.

In the case of FLSKILSTLRILF-NH2 [YZ107], the “Antibacterial minimal inhibitory concentration, Staphylococcus aureus USA300 LAC” value ([2]; TSB) is reported as 2 µM, the “Antibacterial minimal inhibitory concentration, Pseudomonas aeruginosa E411‐17” value [3] is reported as 8 to 16 µM and the “Antibacterial minimal inhibitory concentration, Staphylococcus epidermidis 1457” value [4] is reported as 2 µM. The “Antibacterial minimal inhibitory concentration, Escherichia coli E423‐17” value (Escherichia coli E423‐17) was 8 µM, the “Antibacterial minimal inhibitory concentration, Klebsiella pneumoniae E406‐17” value [5] was over 16 µM and the “Antibacterial minimal inhibitory concentration, Acinetobacter baumannii B28‐16” value [6] was 4 to 8 µM.

For `CCOc1ccc2ccccc2c1C(=O)N[C@@H]1C(=O)N2[C@@H]1SC(C)(C)[C@@H]2C(=O)O` [Nafcillin, nafcillin, reference compound], the “Reduction of MRSA counts (CFU) in killing kinetics” value (S. aureus USA300) was “barely reduced bacterial burden”, the “Membrane permeabilization” value [1] was “neither nafcillin nor linezolid permeabilized the membranes” and the “Effect on 24 h preformed biofilms” value ([10]; 24 h treatment in TSB, live cells by XTT at 450 nm, relative to untreated (100%)) was “did not display a clear effect”. It also gave an MIC ([7]; Staphylococcus aureus, USA300, read-out: MIC, Nafcillin‐resistant USA300) of 1020 µM (≈ 424 µg/mL), an MIC [2, 12] of 0.5 µM (≈ 0.207 µg/mL) and an MIC [2, 13] of 1 µM (≈ 0.414 µg/mL). For the same molecule, the MIC [2, 14] was 0.5 to 1 µM (≈ 0.207 to 0.414 µg/mL), the MIC [2, 15] was 1 µM (≈ 0.414 µg/mL) and the MIC [2, 16] was 1 to 2 µM (≈ 0.414 to 0.829 µg/mL). The “Increase of MIC values by serum” value ([2]; TSB with human serum compared with normal TSB) was 4–8 fold and the Membrane depolarization [11] was “neither nafcillin nor linezolid was able to”.
